Test results: ChEMBL document CHEMBL1154090, “Synthesis, spectral and biological evaluation of some new thiazolidinones and thiazoles based on t-3-alkyl-r-2,c-6-diarylpiperidin-4-ones” (2009)
≈ marks a conversion by molar mass, not a printed value.

Legend:
[1] = system: Mycobacterium tuberculosis; assay: Antimycobacterial activity against Mycobacterium tuberculosis H37Rv ATCC 27294 by BACTEC radiometric respiratory technique; type: functional
Procedure, shortened: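 Compounds prepared as DMSO solutions and tested over 256 to 1 µg/ml, with isoniazid and rifampicin as reference drugs.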

Staphylococcus aureus [2] = assay: Antibacterial activity against Staphylococcus aureus by broth microdilution method; type: functional
Escherichia coli = assay: Antibacterial activity against Escherichia coli by broth microdilution method; type: functional
Klebsiella pneumoniae [3] = assay: Antibacterial activity against Klebsiella pneumoniae by broth microdilution method; type: functional
Candida albicans = assay: Antifungal activity against Candida albicans by broth microdilution method; type: functional
Aspergillus flavus = assay: Antifungal activity against Aspergillus flavus by broth microdilution method; type: functional
Rhizopus sp = assay: Antifungal activity against Rhizopus sp. by broth microdilution method
[4] = system: Mycobacterium tuberculosis; assay: Ratio of isoniazid MIC to drug MIC for Mycobacterium tuberculosis H37Rv ATCC 27294; type: functional
[5] = system: Mycobacterium tuberculosis; assay: Ratio of rifampicin MIC to drug MIC for Mycobacterium tuberculosis H37Rv ATCC 27294; type: functional
Rhizopus = assay: Ratio of amphotericin B MIC to drug MIC for Rhizopus sp.; type: functional
Staphylococcus aureus [6] = assay: Ratio of ciprofloxacin MIC to drug MIC for Staphylococcus aureus; type: functional
Klebsiella pneumoniae [7] = assay: Ratio of ciprofloxacin MIC to drug MIC for Klebsiella pneumoniae; type: functional

Row | Compound | MIC [1] [µg/mL] | MIC (Staphylococcus aureus [2]) [µg/mL] | MIC (Escherichia coli) [µg/mL] | MIC (Klebsiella pneumoniae [3]) [µg/mL] | MIC (Candida albicans) [µg/mL] | MIC (Aspergillus flavus) [µg/mL] | MIC (Rhizopus sp) [µg/mL] | Ratio [4] | Ratio [5] | Ratio (Rhizopus) | Ratio (Staphylococcus aureus [6]) | Ratio (Klebsiella pneumoniae [7])
1 | CCOC(=O)Cc1csc(N/N=C2\CC(c3ccc(Cl)cc3)NC(c3ccc(Cl)cc3)C2C)n1 (stereo not given) | > 256 | 32 (≈ 61.8 µM) | 64 (≈ 124 µM) | 128 (≈ 247 µM) | > 256 | 64 (≈ 124 µM) | 128 (≈ 247 µM) |  |  |  |  | 
2 | CCC1/C(=N/N=C2\NC(=O)CS2)CC(c2ccccc2)NC1c1ccccc1 (stereo not given) | > 256 | 128 (≈ 326 µM) | > 256 | > 256 | 256 (≈ 652 µM) | > 256 | > 256 |  |  |  |  | 
3 | CCOC(=O)Cc1csc(N/N=C2\CC(c3ccccc3)N(C)C(c3ccccc3)C2C)n1 (stereo not given) | 16 (≈ 34.6 µM) | 16 (≈ 34.6 µM) | 128 (≈ 277 µM) | 32 (≈ 69.2 µM) | 256 (≈ 553 µM) | 64 (≈ 138 µM) | 8 (≈ 17.3 µM) | 1.56 | 200 | 1 |  | 
4 | CCOC(=O)Cc1csc(N/N=C2\CC(c3ccc(OC)cc3)NC(c3ccc(OC)cc3)C2C)n1 (stereo not given) | 16 (≈ 31.5 µM) | 64 (≈ 126 µM) | 128 (≈ 252 µM) | 256 (≈ 503 µM) | > 256 | > 256 | 256 (≈ 503 µM) | 1.56 | 200 |  |  | 
5 | Cc1ccc(C2C/C(=N\N=C3/NC(=O)CS3)C(C)C(c3ccc(C)cc3)N2)cc1 (stereo not given) | 64 (≈ 157 µM) | 64 (≈ 157 µM) | 128 (≈ 315 µM) | 256 (≈ 630 µM) | > 256 | 128 (≈ 315 µM) | 256 (≈ 630 µM) | 0.39 | 50 |  |  | 
6 | CCOC(=O)Cc1csc(N/N=C2\CC(c3ccc(Br)cc3)NC(c3ccc(Br)cc3)C2C)n1 (stereo not given) | > 256 | 16 (≈ 26.4 µM) | 4 (≈ 6.6 µM) | 8 (≈ 13.2 µM) | 8 (≈ 13.2 µM) | 32 (≈ 52.8 µM) | 256 (≈ 422 µM) |  |  |  |  | 
7 | CCOC(=O)Cc1csc(N/N=C2\CC(c3ccc(C)cc3)NC(c3ccc(C)cc3)C2C)n1 (stereo not given) | > 256 | > 256 | 128 (≈ 269 µM) | 256 (≈ 537 µM) | > 256 | > 256 | 128 (≈ 269 µM) |  |  |  |  | 
8 | CCOC(=O)Cc1csc(N/N=C2\CC(c3ccc(F)cc3)NC(c3ccc(F)cc3)C2C)n1 (stereo not given) | 16 (≈ 33 µM) | 16 (≈ 33 µM) | 32 (≈ 66 µM) | 64 (≈ 132 µM) | 128 (≈ 264 µM) | 32 (≈ 66 µM) | 16 (≈ 33 µM) | 1.56 | 200 |  |  | 
9 | CCOC(=O)Cc1csc(N/N=C2\CC(c3ccccc3)NC(c3ccccc3)C2C)n1 (stereo not given) | 64 (≈ 143 µM) | > 256 | 128 (≈ 285 µM) | > 256 | > 256 | 256 (≈ 571 µM) | > 256 | 0.39 | 50 |  |  | 
10 | CCOC(=O)Cc1csc(N/N=C2\CC(c3ccccc3)NC(c3ccccc3)C2CC)n1 (stereo not given) | > 256 | 128 (≈ 277 µM) | > 256 | > 256 | > 256 | > 256 | 256 (≈ 553 µM) |  |  |  |  | 
11 | CC1/C(=N/N=C2\NC(=O)CS2)CC(c2ccc(F)cc2)NC1c1ccc(F)cc1 (stereo not given) | 128 (≈ 309 µM) | 4 (≈ 9.65 µM) | 32 (≈ 77.2 µM) | 4 (≈ 9.65 µM) | 16 (≈ 38.6 µM) | 8 (≈ 19.3 µM) | 16 (≈ 38.6 µM) | 0.19 | 25 |  | 1 | 2
12 | CC1/C(=N/N=C2\NC(=O)CS2)CC(c2ccccc2)N(C)C1c1ccccc1 (stereo not given) | 16 (≈ 40.8 µM) | 16 (≈ 40.8 µM) | 128 (≈ 326 µM) | 64 (≈ 163 µM) | 64 (≈ 163 µM) | 64 (≈ 163 µM) | 8 (≈ 20.4 µM) | 1.56 | 200 | 1 |  | 
13 | COc1ccc(C2C/C(=N\N=C3/NC(=O)CS3)C(C)C(c3ccc(OC)cc3)N2)cc1 (stereo not given) | 32 (≈ 73 µM) | 32 (≈ 73 µM) | 32 (≈ 73 µM) | 64 (≈ 146 µM) | 64 (≈ 146 µM) | 128 (≈ 292 µM) | 128 (≈ 292 µM) | 0.78 | 100 |  |  | 
14 | CC1/C(=N/N=C2\NC(=O)CS2)CC(c2ccc(Br)cc2)NC1c1ccc(Br)cc1 (stereo not given) | 16 (≈ 29.8 µM) | 8 (≈ 14.9 µM) | 16 (≈ 29.8 µM) | 8 (≈ 14.9 µM) | 64 (≈ 119 µM) | 32 (≈ 59.7 µM) | 16 (≈ 29.8 µM) | 1.56 | 200 |  |  | 
15 | CC1/C(=N/N=C2\NC(=O)CS2)CC(c2ccccc2)NC1c1ccccc1 (stereo not given) | 64 (≈ 169 µM) | 64 (≈ 169 µM) | 256 (≈ 676 µM) | 64 (≈ 169 µM) | > 256 | 64 (≈ 169 µM) | > 256 | 0.39 | 50 |  |  | 
16 | CC1/C(=N/N=C2\NC(=O)CS2)CC(c2ccc(Cl)cc2)NC1c1ccc(Cl)cc1 (stereo not given) | 16 (≈ 35.8 µM) | 8 (≈ 17.9 µM) | 128 (≈ 286 µM) | 128 (≈ 286 µM) | 128 (≈ 286 µM) | 128 (≈ 286 µM) | 256 (≈ 572 µM) | 1.56 | 200 |  |  | 
17 | C[C@@H]1[C@H](O)[C@@H](C)/C=C/C=C/C=C/C=C/C=C/C=C/C=C/[C@H](O[C@@H]2O[C@H](C)[C@@H](O)[C@H](N)[C@@H]2O)C[C@@H]2O[C@](O)(C[C@@H](O)C[C@@H](O)[C@H](O)CC[C@@H](O)C[C@@H](O)CC(=O)O[C@H]1C)C[C@H](O)[C@H]2C(=O)O [AMPHOTERICIN B] |  |  |  |  | 8 (≈ 8.66 µM) | 8 (≈ 8.66 µM) | 16 (≈ 17.3 µM) |  |  |  |  | 
18 | O=C(O)c1cn(C2CC2)c2cc(N3CCNCC3)c(F)cc2c1=O [CIPROFLOXACIN] |  | 8 (≈ 24.1 µM) |  | 16 (≈ 48.3 µM) |  |  |  |  |  |  |  | 
19 | NNC(=O)c1ccncc1 [ISONIAZID] | 0.25 (≈ 1.82 µM) |  |  |  |  |  |  |  |  |  |  | 
20 | CO[C@H]1/C=C/O[C@@]2(C)Oc3c(C)c(O)c4c(O)c(c(/C=N/N5CCN(C)CC5)c(O)c4c3C2=O)NC(=O)/C(C)=C\C=C\[C@H](C)[C@H](O)[C@@H](C)[C@@H](O)[C@@H](C)[C@H](OC(C)=O)[C@@H]1C [RIFAMPIN] | 32 (≈ 38.9 µM) |  |  |  |  |  |  |  |  |  |  | 
